Measurements gathered from unrelated publications.
Organism: Staphylococcus aureus

With Cc1cccc2c(=O)n(-c3ccccc3)c(SCC(=O)NN=Cc3ccc(OS(C)(=O)=O)cc3)nc12 the inhibition zone was 2 mm (microbial growth, well diffusion; MRSA; 20 µg/mL).
CC1(C)S[C@@H]2[C@H](NC(=O)[C@H](N)c3ccccc3)C(=O)N2[C@H]1C(=O)O gave an MIC90 of 64 µg/mL (microbial growth; MSSA; clinical isolate).
For COc1cc2c(cc1OC)-c1cc3ccc(OC)c(OC)c3c[n+]1CC2, the MIC50 was 205 µM (microbial growth; 24 h).
For C=C[C@]1(C)C[C@@H](OC(=O)CS[C@@H]2C[C@H]3CC[C@@H](C2)N3C)[C@]2(C)[C@H](C)CC[C@]3(CCC(=O)[C@H]32)[C@@H](C)[C@@H]1O, the MIC90 was 0.125 µg/mL (microbial growth; MRSA; clinical isolate).
CN1CCN(CCCN2c3ccccc3Sc3ccc(Cl)cc32)CC1 gave an MBC of 64 µg/mL (microbial killing, broth dilution; ATCC43300; 18 h).
O=C(/C=C/C=C/c1ccccc1)c1ccccc1OCc1ccc(Cl)c(Cl)c1 gave an inhibition zone of 7 mm (microbial growth, well diffusion; MTCC96; 1000 µg/mL, 18 h).
The inhibition zone of CCS(=O)(=O)Oc1ccc(C=NNC(=O)CSc2nc3ccc(Cl)cc3c(=O)n2-c2ccccc2)cc1 is reported as 2 mm (microbial growth, well diffusion; MRSA; 20 µg/mL).
The MIC90 of CC(=O)NC[C@H]1CN(c2ccc(N3CCOCC3)c(F)c2)C(=O)O1 is reported as 2 µg/mL (microbial growth; MRSA; clinical isolate).
For O=C(/C=C/C=C/c1ccccc1)c1ccccc1OCc1ccccc1Cl, the inhibition zone was 7 mm (microbial growth, well diffusion; MTCC96; 1000 µg/mL, 18 h).
The MIC90 of O=C(O)c1cn(C2CC2)c2cc(N3CCNCC3)c(F)cc2c1=O is reported as 3.13 µM (microbial growth, broth dilution).
COc1ccc(C=NNC(=O)CSc2nc3c(C)cccc3c(=O)n2-c2ccccc2)cc1OS(C)(=O)=O gave an inhibition zone of 3 mm (microbial growth, well diffusion; MRSA; 20 µg/mL).
The MIC90 of CC[C@H]1OC(=O)[C@H](C)[C@@H](O[C@H]2C[C@@](C)(OC)[C@@H](O)[C@H](C)O2)[C@H](C)[C@@H](O[C@@H]2O[C@H](C)C[C@H](N(C)C)[C@H]2O)[C@](C)(O)C[C@@H](C)/C(=N\OCOCCOC)[C@H](C)[C@@H](O)[C@]1(C)O is reported as 64 µg/mL (microbial growth; MRSA; clinical isolate).
CNC(C)C1CCC(N)C(OC2C(N)CC(N)C(OC3OCC(C)(O)C(NC)C3O)C2O)O1 (centres unmarked) gave an MBC of 8 mM (microbial killing, broth dilution; ATCC25923; 24 h).
For CCS(=O)(=O)Oc1ccc(C=NNC(=O)CSc2nc3c(C)cccc3c(=O)n2-c2ccccc2)cc1, the inhibition zone was 3 mm (microbial growth, well diffusion; MRSA; 20 µg/mL).
With [H]/N=C(/N)N[C@H]1[C@H](O)[C@@H](O)[C@H](O[C@@H]2O[C@@H](C)[C@](O)(C=O)[C@H]2O[C@@H]2O[C@@H](CO)[C@H](O)[C@@H](O)[C@@H]2NC)[C@@H](N/C(N)=N\[H])[C@@H]1O the inhibition zone was 24 mm (microbial growth, well diffusion; MTCC96; 1000 µg/mL, 18 h).
The MIC90 of CN[C@H](CC(C)C)C(=O)N[C@H]1C(=O)N[C@@H](CC(N)=O)C(=O)N[C@H]2C(=O)N[C@H]3C(=O)N[C@H](C(=O)N[C@H](C(=O)O)c4cc(O)cc(O)c4-c4cc3ccc4O)[C@H](O)c3ccc(c(Cl)c3)Oc3cc2cc(c3O[C@@H]2O[C@H](CO)[C@@H](O)[C@H](O)[C@H]2O[C@H]2C[C@](C)(N)[C@H](O)[C@H](C)O2)Oc2ccc(cc2Cl)[C@H]1O is reported as 1 µg/mL (microbial growth; MSSA; clinical isolate).
The inhibition zone of CCCS(=O)(=O)Oc1ccc(C=NNC(=O)CSc2nc3c(C)cccc3c(=O)n2-c2ccccc2)cc1OC is reported as 4 mm (microbial growth, well diffusion; MRSA; 20 µg/mL).
